Test results reported in article PMC10318414 (RSC Advances, 2023).
*1 amine or outer side, *2 acyl side, *3 side chain or, on linkers, in order; H or OH if unused. Where a SMILES comes first, the peptide text is derived from it. Bridges are numbered along the chain shown (N, C = ends). Biphenyl(4,4'-CH2)2 = c1cc(-c2ccc(C[*:2])cc2)ccc1C[*:1]; mXylylene = c1cc(C[*:1])cc(C[*:2])c1; oXylylene = c1ccc(C[*:2])c(C[*:1])c1; pXylylene = c1cc(C[*:2])ccc1C[*:1]

Key:
glioma cell line (U87) = test: CCK8 cell proliferation assay, U87; type: cell-based, human; conditions: read-out: IC50 (μM) U87; CCK8, 48 h peptide treatment, 0.78–25 μM, OD 450 nm
Procedure, shortened: (§1)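 Cells kept in DMEM with 10% FBS and 1% penicillin-streptomycin at 37 °C, 5% CO2. Seeded at 3 × 10^3 cells/well and grown for 24 h. Treated with or without peptide (0.78, 1.56, 3.125, 6.25, 12.5, 25 μM) for 48 h. Medium then switched to serum-free; CCK-8 added 10 μL/well for 1 h at 37 °C. OD read at 450 nm; IC50 obtained by curve fitting.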

[1] = test system: human breast cancer cell line (MCF-7); test: CCK8 cell proliferation assay, MCF-7; type: cell-based; conditions: read-out: IC50 (μM) MCF-7; CCK8, 48 h peptide treatment, 0.78–25 μM, OD 450 nm
Procedure, shortened: as §1

[2] = test system: human colon cancer cell line (HCT116); test: CCK8 cell proliferation assay, HCT116; type: cell-based; conditions: read-out: IC50 (μM) HCT116; CCK8, 48 h peptide treatment, 0.78–25 μM, OD 450 nm
Procedure, shortened: as §1

MCF-7 cells [3] = test: In vitro transwell migration assay; type: cell-based, human; conditions: MCF-7, transwell 8 μm pore, 48 h, compared with control group, n = 3
MCF-7 cells [4] = test: Calcein-AM/PI cell viability staining; type: cell-based, human; conditions: MCF-7, 10 μM peptide, 24 hours
Procedure, shortened: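 MCF-7 seeded at 5 × 10^3 cells/well and held at 37 °C for 24 h. Peptide added at a final 10 μM for another 24 h. Cells stained with a PBS working solution of calcein-AM (2 μM) and PI (4.5 μM) at 37 °C for 15 min. Live/dead fluorescence imaged on a high-content screening system.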

MCF-7 cells [5] = test: Annexin V-FITC/PI apoptosis assay by flow cytometry; type: cell-based, human; conditions: MCF-7, 10 μM peptide

Structure (SMILES): CC(C)C[C@H](NC(=O)[C@H](CC(C)C)NC(=O)[C@H](CC(=O)O)NC(=O)[C@H](CCCCN)NC(=O)[C@H](Cc1ccccc1)NC(=O)CN)C(=O)N[C@@H](CCCCN)C(=O)NCC(=O)N[C@@H](C)C(=O)N[C@@H](C)C(=O)N[C@@H](CCCCN)C(=O)N[C@H]1CSCc2ccccc2CSC[C@@H](C(=O)N[C@H](C(=O)N[C@@H](CC(C)C)C(=O)N[C@@H](Cc2ccccc2)C(N)=O)C(C)C)NC(=O)[C@H](CCCCN)NC(=O)[C@H](C(C)C)NC(=O)[C@H](CC(C)C)NC1=O [Peptide A8-3-o] (H-GFKDLLKGAAKCLVKCVLF-NH2; linker 12-16 via oXylylene)
- IC50 (glioma cell line (U87)): 9.28 µM
- IC50 [1]: 6.03 µM
- IC50 [2]: 7.68 µM

Structure (SMILES): CC(C)C[C@H](NC(=O)[C@H](CC(C)C)NC(=O)[C@H](CC(=O)O)NC(=O)[C@H](CCCCN)NC(=O)[C@H](Cc1ccccc1)NC(=O)CN)C(=O)N[C@@H](CCCCN)C(=O)NCC(=O)N[C@@H](C)C(=O)N[C@@H](C)C(=O)N[C@@H](CCCCN)C(=O)N[C@H]1CSCc2cccc(c2)CSC[C@@H](C(=O)N[C@H](C(=O)N[C@@H](CC(C)C)C(=O)N[C@@H](Cc2ccccc2)C(N)=O)C(C)C)NC(=O)[C@H](CCCCN)NC(=O)[C@H](C(C)C)NC(=O)[C@H](CC(C)C)NC1=O [Peptide A8-3-m] (H-GFKDLLKGAAKCLVKCVLF-NH2; linker 12-16 via mXylylene)
- IC50 (glioma cell line (U87)): 8.69 µM
- IC50 [1]: 7.8 µM
- IC50 [2]: 9.21 µM

Structure (SMILES): CC(C)C[C@@H]1NC(=O)[C@H](C)NC(=O)[C@H](CCCCN)NC(=O)[C@H](C)NC(=O)[C@@H](NC(=O)CNC(=O)[C@H](CCCCN)NC(=O)[C@H](CC(C)C)NC(=O)[C@H](CC(C)C)NC(=O)[C@H](CC(=O)O)NC(=O)[C@H](CCCCN)NC(=O)[C@H](Cc2ccccc2)NC(=O)CN)CSCc2ccc(cc2)-c2ccc(cc2)CSC[C@@H](C(=O)N[C@H](C(=O)N[C@@H](CC(C)C)C(=O)N[C@@H](Cc2ccccc2)C(N)=O)C(C)C)NC(=O)[C@H](CCCCN)NC(=O)[C@H](C(C)C)NC1=O [Peptide A8-4-Dp] (H-GFKDLLKGCAKALVKCVLF-NH2; linker 9-16 via Biphenyl(4,4'-CH2)2)
- Migration through the polycarbonate membrane (MCF-7 cells [3]): rarely migrated
- IC50 (glioma cell line (U87)): 3.63 µM
- IC50 [1]: 2.99 µM
- IC50 [2]: 3.03 µM
- Calcein-AM/PI fluorescence of cells (MCF-7 cells [4]): a large amount of red fluorescence
- Number of apoptotic cells versus Ascaphin-8 and normal medium (MCF-7 cells [5]): significantly higher

Structure (SMILES): CC(C)C[C@H](NC(=O)[C@H](CC(C)C)NC(=O)[C@H](CC(=O)O)NC(=O)[C@H](CCCCN)NC(=O)[C@H](Cc1ccccc1)NC(=O)CN)C(=O)N[C@@H](CCCCN)C(=O)NCC(=O)N[C@@H](C)C(=O)N[C@@H](C)C(=O)N[C@@H](CCCCN)C(=O)N[C@H]1CSCc2ccc(cc2)CSC[C@@H](C(=O)N[C@H](C(=O)N[C@@H](CC(C)C)C(=O)N[C@@H](Cc2ccccc2)C(N)=O)C(C)C)NC(=O)[C@H](CCCCN)NC(=O)[C@H](C(C)C)NC(=O)[C@H](CC(C)C)NC1=O [Peptide A8-3-p] (H-GFKDLLKGAAKCLVKCVLF-NH2; linker 12-16 via pXylylene)
- IC50 (glioma cell line (U87)): 14.4 µM
- IC50 [1]: 11.7 µM
- IC50 [2]: 11.2 µM
